mIAP block = mouse IAP inhibition; inhibition, % at 10 µM; purified mouse IAP, CDP-Star luminescence, 30 min; 0.2% of 330,000 active; AID 2806;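 active = inhibition of at least 40% at 10 µM in the primary screen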;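 also: plate controls were DMSO with enzyme for no effect and no enzyme wells for full effect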
mIAP activ = increases mouse intestinal alkaline phosphatase activity. muIAP, CDP-Star luminescence, 30 min; hits give high values; 1 = vehicle-only enzyme signal, 0 = enzyme-free wells. activation factor at 10 µM. 0.24% of 330,000 active;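 active = activation factor of at least 2 at 20 µM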
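System: Mouse IAP enzyme | Also added: CDP-Star substrate | Dosing: Compounds dispensed in DMSO | Schedule: 30 min enzyme-substrate-compound incubation at room temperature | Technique: Chemiluminescence readout | Control set: DMSO-only wells and no-enzyme negative control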
hIAP act = human IAP activation; activation factor at 10 µM; purified human IAP, CDP-Star luminescence, 30 min; hits give high values; 1 = vehicle-only enzyme, 0 = enzyme-free background; P09923; 0.16% of 330,000 active;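 active = activation factor of the enzyme at least 2-fold when tested at 20 µM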
Target sequence (P09923 whole entry, looked up): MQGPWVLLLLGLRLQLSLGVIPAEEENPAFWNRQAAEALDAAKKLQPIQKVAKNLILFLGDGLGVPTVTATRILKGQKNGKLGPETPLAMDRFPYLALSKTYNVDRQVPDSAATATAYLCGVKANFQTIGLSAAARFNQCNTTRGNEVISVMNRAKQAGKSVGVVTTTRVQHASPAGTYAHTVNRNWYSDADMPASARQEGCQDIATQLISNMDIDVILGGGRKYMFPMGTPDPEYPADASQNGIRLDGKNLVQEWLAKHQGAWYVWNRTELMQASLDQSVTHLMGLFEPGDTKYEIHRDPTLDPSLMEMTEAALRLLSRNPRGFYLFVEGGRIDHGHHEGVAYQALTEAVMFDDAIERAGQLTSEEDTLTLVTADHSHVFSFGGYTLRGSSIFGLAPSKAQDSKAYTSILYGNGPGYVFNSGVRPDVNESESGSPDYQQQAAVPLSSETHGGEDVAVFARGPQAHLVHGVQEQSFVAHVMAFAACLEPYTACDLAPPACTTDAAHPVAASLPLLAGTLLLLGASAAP
bIAP act = intestinal alkaline phosphatase (bovine) activation. 0.17% of 200,000 active. purified bovine IAP, CDP-star luminescence, 30 min; hits give high values; fold of DMSO-control signal, blank-subtracted. activation factor at 20 µM;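 active = activation factor of 2 or more at 20 µM, a signal rise over negative controls twice the positive control's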
hIAP inh = human IAP inhibition; AID 2544; inhibition, % at 10 µM; purified IAP, CDP-Star luminescence, 30 min; 0.12% of 330,000 active; P09923;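 active = inhibition reaching a set limit with compound at 10 µM in the primary screen, cut at about 35% in these data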;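 also: plate controls were DMSO wells with enzyme for no effect and no-enzyme buffer wells for full effect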
bIAP inhibitor = intestinal alkaline phosphatase (bovine) inhibition | purified bovine IAP, CDP-star luminescence, 30 min | inhibition, % at 20 µM | 190,000 tested, under 10 active | AID 1019;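 active = over 50% inhibition of intestinal alkaline phosphatase at 20 µM in the single-dose screen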
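Incubation: 30 min reaction at room temperature / Material: purified bovine intestinal alkaline phosphatase (IAP) enzyme / Input: enzyme at 1/65,000,000 dilution / Dosing: 20 µM single dose / Signal: CDP-star luminescence signal / Reagent: CDP-star chemiluminescent phosphatase substrate, 30 µM final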
An asterisk follows results filed as active; i = inactive; / = no result shown. Sampled rows, rich in hits. Any-hit rate of the full collection: about 0.72%.

SMILES | mIAP block | mIAP activ | hIAP act | bIAP act | hIAP inh | bIAP inhibitor
CCc1c(C)sc(NC(=O)c2ccccc2[N+](=O)[O-])c1C(N)=O | 0 | 1 | 1.1 | 1.1 | -12 | -11
Cc1ccc(C)c(NC(=S)NCCSc2ccc(Cl)cc2)c1 | -87 | 1.9 | 1.1 | 0.6 | -5 | 36
N#Cc1cc2c(nc1SCc1cccc(Cl)c1)CCCCC2 | 41* | 0.59 | 1 | 0.7 | -2 | 26
Cc1cc(C(=O)Nn2c(-c3ccc(Br)cc3)nc3ccccc3c2=O)ccc1[N+](=O)[O-] | 10 | 0.9 | 1.1 | 1 | -10 | -3
CC(O)c1nc2ccccc2n1C/C=C/c1ccccc1 (stereo unspecified) | 6 | 0.94 | 1.1 | 1 | -8 | -1
COc1ccc(CCN(Cc2nc3ccccc3c(=O)[nH]2)C(=O)C2CC2)cc1 | -5 | 1.1 | 1.1 | 1.1 | -11 | -6
Cc1cc(C)n(C(=O)CCC(=O)NCc2ccccc2)n1 | 56* | 0.44 | 0.89 | 1 | 11 | 1
COc1ccc(C2=NS(=O)(=O)N(C)C(C(=O)NCc3ccc4c(c3)OCO4)=C2)cc1OC | 7 | 0.93 | 0.76 | / | 24 | /
CCn1c(CNC(=O)c2cccnc2)cc2ccccc21 | -3 | 1 | 0.96 | / | 4 | /
Cn1c(=O)[nH]c(=O)c2c1nc(NCCCO)n2Cc1ccc(F)cc1 | -4 | 1 | 1.1 | 1 | -13 | 4
CCC(C)(C)NC(=O)C(c1cccs1)N(C(=O)c1ccn[nH]1)c1ccccc1 (stereo unspecified) | -1 | 1 | 0.95 | 2.3* | 5 | -133
COc1ccc(S(=O)(=O)N2CCC(C(=O)NC3CC3)CC2)cc1OC | 2 | 0.98 | 1.4 | / | -38 | /
CN(CCCS(=O)(=O)[O-])c1ccc(/C=C/c2ccc3ccccc3[n+]2C)cc1 | 2 | 0.98 | 0.81 | / | 19 | /
N#C/C(=C/c1ccc(N2CCCCC2)o1)C(=O)Nc1ccc(Cl)cc1 | 23 | 0.77 | 0.62 | 0.8 | 38* | 25
O=C(NCC1CCN(Cc2ccccc2Cl)CC1)Nc1ccccc1F | -97 | 2 | 1.2 | / | -20 | /
CCCc1cc(C(=O)Nc2nccs2)cs1 | 66* | 0.34 | 1 | 0.9 | -4 | 12
CN(C)c1ccc(-c2nc3ccccc3n2C)cc1 | 4 | 0.96 | 0.86 | 0.9 | 14 | 7
COc1cccc(OCCNC(=O)Nc2cc(F)c(F)cc2Cl)c1 | -133 | 2.3* | 1.1 | 1.1 | -13 | -10
COc1ccccc1CNC(=O)CSCc1cnn(-c2ccccc2)c1-n1cccc1 | -8 | 1.1 | 1 | 3.6* | -3 | -258
COc1cc(NC(=O)c2ccc3c(c2)OCO3)c2ncccc2c1 | 2 | 0.98 | 1 | 11* | -4 | i
COc1ccc(S(=O)(=O)N2CCCC(C(=O)Nc3cccc(C(C)=O)c3)C2)cc1 (stereo unspecified) | 0 | 0.99 | 1.1 | 2.5* | -14 | -148
Cc1cccc(N=Cc2cc3c(cc2[N+](=O)[O-])OCO3)c1 | 19 | 0.81 | 1.1 | 1 | -6 | 2
O=C(O)CCC1c2cc3c4cc2OC2Oc5cc6c(cc51)C(CCC(=O)O)c1cc5c7cc1OC(O6)c1cc6cc(c1)Oc1cc(cc(C(=O)O)c1)Oc1cc8cc(c1)C(Oc1cc(c(cc1C5CCC(=O)O)C3CCC(=O)O)OC(O4)c1cc(cc(c1)Oc1cc(cc(C(=O)O)c1)O8)Oc1cc(cc(C(=O)O)c1)Oc1cc(cc2c1)Oc1cc(cc(C(=O)O)c1)O6)O7 (stereo unspecified) | 48* | 0.97 | 1.1 | / | 9 | /
Cc1oc(S(=O)(=O)N2CCCCC2)cc1NC(=O)Nc1ccc(F)cc1 | -106 | 2.1* | 1.2 | / | -15 | /

Assay outcomes (PubChem)
